Measured values: ChEMBL document CHEMBL3271934, “Inhibition of separated forms of phosphodiesterases from pig coronary arteries by uracils and by 7-substituted derivatives of 1-methyl-3-isobutylxanthine” (J Med Chem, 1976)
Active and inactive are the calls of the source. The calls are words filed in the database; no cut-off is given here.

Columns and labels:
[1] = Inhibition of phosphodiesterase (peak-1) isolated from pig coronary artery assessed as inhibition of cGMP hydrolysis using 1 uM cGMP substrate in presence of 3% Me2SO; conditions: Sus scrofa; read-out: I50
Outline: (§1)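 Enzyme is a separated phosphodiesterase form from pig coronary arteries, assayed with 1 μM substrate at 30° for 30 min. Enzyme dilution gave 10–20% hydrolysis without inhibitor. Compounds were added from 30% Me2SO, giving a final 3% Me2SO in all tubes. Peak I received an optimal amount of activator (15 μg protein). I50 was read from concentration–percent inhibition curves spanning 10^-7 to 10^-4 M (10^-3 M if soluble). MIX reference was run each experiment. Results are mean ± SEM of duplicate determinations across enzyme preparations.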

[2] = Inhibition of phosphodiesterase (peak-1) isolated from pig coronary artery assessed as inhibition of cAMP hydrolysis using 1 uM cAMP substrate in presence of 3% Me2SO; conditions: Sus scrofa; read-out: I50; outline: as §1
[3] = Inhibition of phosphodiesterase (peak-2) isolated from pig coronary artery assessed as inhibition of cAMP hydrolysis using 1 uM cAMP substrate in presence of 3% Me2SO; conditions: Sus scrofa; read-out: I50; outline: as §1
Sus scrofa [4] = organism: Sus scrofa; assay: Inhibition of phosphodiesterase (peak-1) isolated from pig coronary artery assessed as inhibition of cGMP hydrolysis at 10^-4 M using 1 uM cGMP substrate in presence of 3% Me2SO
Outline: (§2)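 Percent inhibition was measured at a single 10^-4 M concentration against a separated pig coronary artery phosphodiesterase form. Conditions: 1 μM substrate, 30°, 30 min, enzyme dilution giving 10–20% uninhibited hydrolysis, final 3% Me2SO in all tubes including blank. Peak I was assayed with an optimal amount of activator (15 μg protein). Results are duplicate determinations, mean ± SEM over separate enzyme preparations.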

Sus scrofa [5] = organism: Sus scrofa; assay: Inhibition of phosphodiesterase (peak-2) isolated from pig coronary artery assessed as inhibition of cAMP hydrolysis at 10^-4 M using 1 uM cAMP substrate in presence of 3% Me2SO; outline: as §2
Sus scrofa [6] = organism: Sus scrofa; assay: Inhibition of phosphodiesterase (peak-1) isolated from pig coronary artery assessed as inhibition of cAMP hydrolysis at 10^-4 M using 1 uM cAMP substrate in presence of 3% Me2SO; outline: as §2
Sus scrofa [7] = organism: Sus scrofa; assay: Inhibition of phosphodiesterase (peak-1) isolated from pig coronary artery assessed as inhibition of cGMP hydrolysis at 10^-7 to 10^-4 M using 1 uM cGMP substrate in presence of 3% EtOH
Sus scrofa [8] = organism: Sus scrofa; assay: Inhibition of phosphodiesterase (peak-1) isolated from pig coronary artery assessed as inhibition of cAMP hydrolysis at 10^-7 to 10^-4 M using 1 uM cAMP substrate in presence of 3% EtOH
Sus scrofa [9] = organism: Sus scrofa; assay: Inhibition of phosphodiesterase (peak-2) isolated from pig coronary artery assessed as inhibition of cAMP hydrolysis at 10^-7 to 10^-4 M using 1 uM cAMP substrate in presence of 3% EtOH

SMILES	IC50 [1]	IC50 [2]	IC50 [3]	inhibition (Sus scrofa [4])	inhibition (Sus scrofa [5])	inhibition (Sus scrofa [6])	inhibition (Sus scrofa [7])	inhibition (Sus scrofa [8])	inhibition (Sus scrofa [9])
CC(C)Cn1c(=O)n(C)c(=O)c2c1ncn2Cc1ccccc1[N+](=O)[O-]	60 µM	41 µM	142 µM	–	–	–	–	–	–
Cn1c(N)c(NCc2ccccc2)c(=O)n(C)c1=O	–	–	–	17%	15%	26%	–	–	–
CC(C)Cn1c(=O)n(C)c(=O)c2c1ncn2CCc1ccccc1	28 µM	17 µM	> 100 µM	–	41%	–	–	–	–
C#CCn1cnc2c1c(=O)n(C)c(=O)n2CC(C)C	36 µM	28 µM	65 µM	–	–	–	–	–	–
CC(C)Cn1c(=O)n(C)c(=S)c2c1ncn2Cc1ccccc1	3.3 µM	2.7 µM	28 µM	–	–	–	–	–	–
CC(C)Cn1c(=O)n(C)c(=O)c2c1ncn2Cc1ccncc1	146 µM	105 µM	> 300 µM	–	30%	–	–	–	–
CC(C)Cn1c(N)c(NCc2ccccc2)c(=O)n(C)c1=O	–	–	–	30%	9%	37%	–	–	–
COc1cc(Cn2cnc3c2c(=O)n(C)c(=O)n3CC(C)C)cc(OC)c1OC	46 µM	35 µM	> 100 µM	–	31%	–	–	–	–
CC(C)Cn1cc(NCc2ccccc2)c(=O)n(C)c1=O	–	–	–	10%	6%	17%	–	–	–

The remaining lines, values ahead:

IC50 [1]	IC50 [2]	IC50 [3]	inhibition (Sus scrofa [4])	inhibition (Sus scrofa [5])	inhibition (Sus scrofa [6])	inhibition (Sus scrofa [7])	inhibition (Sus scrofa [8])	inhibition (Sus scrofa [9])	SMILES
26 µM	19 µM	75 µM	–	–	–	–	–	–	COc1ccccc1Cn1cnc2c1c(=O)n(C)c(=O)n2CC(C)C
6.1 µM	3.7 µM	20 µM	–	–	–	–	–	–	CC(C)Cn1c(=O)n(C)c(=O)c2c1ncn2CC1CC1
34 µM	27 µM	> 100 µM	–	44%	–	–	–	–	CC(C)Cn1c(=O)n(C)c(=O)c2c1ncn2Cc1ccc([N+](=O)[O-])cc1
4.4 µM	3.6 µM	108 µM	–	–	–	Active	Active	Active	CC(C)Cn1c(=O)n(C)c(=O)c2c1ncn2Cc1ccccc1
7.1 µM	5.5 µM	6.8 µM	–	–	–	–	–	–	CC(C)Cn1c(=O)n(C)c(=S)c2[nH]cnc21
6.3 µM	3.9 µM	15 µM	–	–	–	Active	Active	Active	CC(C)Cn1c(=O)n(C)c(=O)c2nc[nH]c21 [ISOBUTYLMETHYLXANTHINE]
2.1 µM	2.3 µM	43 µM	–	–	–	–	–	–	CC(C)Cn1c(=O)n(C)c(=O)c2c1ncn2Cc1ccc(Cl)cc1
2.1 µM	1.3 µM	48 µM	–	–	–	–	–	–	CC(C)Cn1c(=O)n(C)c(=O)c2c1ncn2Cc1cccc(Cl)c1
16 µM	19 µM	> 100 µM	–	36%	–	–	–	–	CC(C)CCn1cnc2c1c(=O)n(C)c(=O)n2CC(C)C
65 µM	55 µM	126 µM	–	–	–	–	–	–	CC(C)Cn1c(=O)n(C)c(=O)c2c1ncn2C
